According to ChEMBL document CHEMBL1121608, “Modification of the 5' position of purine nucleosides. 2. Synthesis and some cardiovascular properties of adenosine-5'-(N-substituted)carboxamides” (J Med Chem, 1980):

Key:
Canis familiaris [1] = assay: Total time in minutes elapsed from the initiation of the change until return to the pretest value of blood pressure in coronary sinus of anesthetized dog at intravenous dosage of 1 mg/kg; type: functional, Canis lupus familiaris
Canis familiaris [2] = assay: Total time in minutes elapsed from the initiation of the change until return to the pretest value of blood pressure in coronary sinus of anesthetized dog at intravenous dosage of 10 mg/kg; type: functional, Canis lupus familiaris
Canis familiaris [3] = assay: Total time in minutes elapsed from the initiation of the change until return to the pretest value of heart rate in coronary sinus of anesthetized dog at intravenous dosage of 1 mg/kg; type: functional, Canis lupus familiaris
Canis familiaris [4] = assay: Total time in minutes elapsed from the initiation of the change until return to the pretest value of heart rate in coronary sinus of anesthetized dog at intravenous dosage of 10 mg/kg; type: functional, Canis lupus familiaris
Canis familiaris [5] = assay: Total time in minutes elapsed from the initiation of the change until return to the pretest value of oxygen partial pressure in coronary sinus of anesthetized dog at intravenous dosage of 1 mg/kg; type: functional, Canis lupus familiaris
Method in brief: (§1)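 Open-chest anesthetized dogs given compound by intravenous injection. Coronary sinus PO2 was monitored, and duration was the total time in minutes from the onset of the change until return to the pretest value.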

Canis familiaris [6] = assay: Total time in minutes elapsed from the initiation of the change until return to the pretest value of oxygen partial pressure in coronary sinus of anesthetized dog at intravenous dosage of 10 mg/kg; type: functional, Canis lupus familiaris; method in brief: as §1
Canis familiaris [7] = assay: Tested for percent increase in coronary sinus partial pressure of oxygen (PO2) in open chest anesthetized dog at intravenous dosage of 1.00 mg/kg; type: functional, Canis lupus familiaris
Canis familiaris [8] = assay: Tested for the percent increase in aortic blood pressure (BP) in open chest anesthetized dog at intravenous dosage of 1.00 mg/kg; type: functional, Canis lupus familiaris, Artery
Method in brief: (§2)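 Open-chest anesthetized dogs, compound given iv at the stated dose. Aortic blood pressure is reported as the change from the control (pre-dose) value. Other set-up follows the group's earlier cardiovascular protocol.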

Canis familiaris [9] = assay: Tested for the percent increase in aortic blood pressure (BP) in open chest anesthetized dog at intravenous dosage of 10.00 mg/kg; type: functional, Canis lupus familiaris, Artery; method in brief: as §2
Canis familiaris [10] = assay: Tested for the percent increase in coronary sinus partial pressure of oxygen (PO2) in open chest anesthetized dog at intravenous dosage of 10.00 mg/kg; type: functional, Canis lupus familiaris
[11] = Lethal dose in mice after intraperitoneal administration; type: toxicity, organism-based; conditions: mouse, in vivo, ip
Method in brief: (§3)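 Male and female mice, three per dose group, were given the compound by the stated route in increments of 0.5 log doses. The LD50 was estimated as an approximate value.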

[12] = Lethal dose in mice after peroral administration; type: toxicity, organism-based; conditions: mouse, in vivo, po; method in brief: as §3
Canis familiaris [13] = assay: Total time in minutes elapsed from the initiation of the change until return to the pretest value of blood pressure in coronary sinus of anesthetized dog at intravenous dosage of 9 mg/kg; type: functional, Canis lupus familiaris
Canis familiaris [14] = assay: Total time in minutes elapsed from the initiation of the change until return to the pretest value of heart rate in coronary sinus of anesthetized dog at intravenous dosage of 9 mg/kg; type: functional, Canis lupus familiaris
Canis familiaris [15] = assay: Total time in minutes elapsed from the initiation of the change until return to the pretest value of oxygen partial pressure in coronary sinus of anesthetized dog at intravenous dosage of 9 mg/kg; type: functional, Canis lupus familiaris; method in brief: as §1
Canis familiaris [16] = assay: tested for the percent increase in aortic blood pressure (BP) in open chest anesthetized dog at intravenous dosage of 9.00 mg/kg; type: functional, Canis lupus familiaris, Artery
Method in brief: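 Open-chest anesthetized dogs received intravenous doses. Aortic blood pressure was recorded as the change from control.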

Canis familiaris [17] = assay: tested for percent increase in coronary sinus partial pressure of oxygen (PO2) in open chest anesthetized dog at intravenous dosage of 9.00 mg/kg; type: functional, Canis lupus familiaris
Canis familiaris [18] = assay: Total time in minutes elapsed from the initiation of the change until return to the pretest value of blood pressure in coronary sinus of anesthetized dog at intravenous dosage of 0.01 mg/kg; type: functional, Canis lupus familiaris
Canis familiaris [19] = assay: Total time in minutes elapsed from the initiation of the change until return to the pretest value of blood pressure in coronary sinus of anesthetized dog at intravenous dosage of 0.1 mg/kg; type: functional, Canis lupus familiaris
Canis familiaris [20] = assay: Total time in minutes elapsed from the initiation of the change until return to the pretest value of heart rate in coronary sinus of anesthetized dog at intravenous dosage of 0.01 mg/kg; type: functional, Canis lupus familiaris
Canis familiaris [21] = assay: Total time in minutes elapsed from the initiation of the change until return to the pretest value of oxygen partial pressure in coronary sinus of anesthetized dog at intravenous dosage of 0.01 mg/kg; type: functional, Canis lupus familiaris
Canis familiaris [22] = assay: Total time in minutes elapsed from the initiation of the change until return to the pretest value of oxygen partial pressure in coronary sinus of anesthetized dog at intravenous dosage of 0.1 mg/kg; type: functional, Canis lupus familiaris
Canis familiaris [23] = assay: Tested for percent increase in coronary sinus partial pressure of oxygen (PO2) in open chest anesthetized dog at intravenous dosage of 0.01 mg/kg; type: functional, Canis lupus familiaris
Canis familiaris [24] = assay: Tested for the percent increase in coronary sinus partial pressure of oxygen (PO2) in open chest anesthetized dog at intravenous dosage of 0.10 mg/kg; type: functional, Canis lupus familiaris; conditions: dose 0.1 mg/kg
Canis familiaris [25] = assay: Total time in minutes elapsed from the initiation of the change until return to the pretest value of heart rate in coronary sinus of anesthetized dog at intravenous dosage of 0.1 mg/kg; type: functional, Canis lupus familiaris
Canis familiaris [26] = assay: Tested for percent increase in coronary sinus partial pressure of oxygen (PO2) in open chest anesthetized dog at intravenous dosage of 0.10 mg/kg; type: functional, Canis lupus familiaris; conditions: dose 0.1 mg/kg
Canis familiaris [27] = assay: Tested for the percent increase in aortic blood pressure (BP) in open chest anesthetized dog at intravenous dosage of 0.10 mg/kg; type: functional, Canis lupus familiaris, Artery; conditions: dose 0.1 mg/kg; method in brief: as §2
Canis familiaris [28] = assay: tested for the percent increase in heart rate (HR) in open chest anesthetized dog at intravenous dosage of 0.10 mg/kg; type: functional, Canis lupus familiaris; conditions: dose 0.1 mg/kg
Canis familiaris [29] = assay: Tested for the percent increase in coronary sinus partial pressure of oxygen (PO2) in open chest anesthetized dog at intravenous dosage of 1.00 mg/kg; type: functional, Canis lupus familiaris
Canis familiaris [30] = assay: Total time in minutes elapsed from the initiation of the change until return to the pretest value of blood pressure in coronary sinus of anesthetized dog at intravenous dosage of 1.00 mg/kg; type: functional, Canis lupus familiaris
Canis familiaris [31] = assay: Total time in minutes elapsed from the initiation of the change until return to the pretest value of blood pressure in coronary sinus of anesthetized dog at intravenous dosage of 0.10 mg/kg; type: functional, Canis lupus familiaris; conditions: dose 0.1 mg/kg
Method in brief: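 Open-chest anesthetized dogs were given the compound intravenously. Duration is the total minutes from the start of the change until return to the pretest value. Blood pressure was recorded as change from control.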

Canis familiaris [32] = assay: Total time in minutes elapsed from the initiation of the change until return to the pretest value of oxygen partial pressure in coronary sinus of anesthetized dog at intravenous dosage of 0.10 mg/kg; type: functional, Canis lupus familiaris; conditions: dose 0.1 mg/kg

CCN(CC)CCNC(=O)[C@H]1OC(n2cnc3c(N)ncnc32)[C@H](O)[C@@H]1O (stereo partly specified)
Duration (Canis familiaris [1]): 0 min | Duration (Canis familiaris [2]): 22 min | Duration (Canis familiaris [3]): 0 min | Duration (Canis familiaris [4]): 60 min | Duration (Canis familiaris [5]): 6 min | Duration (Canis familiaris [6]): 60 min | PO2 (Canis familiaris [7]): 57% | BP (Canis familiaris [8]): 0% | BP (Canis familiaris [9]): 7% | PO2 (Canis familiaris [10]): 25% | LD50 [11]: 50 mg/kg | LD50 [12]: > 1000 mg/kg

Nc1ncnc2c1ncn2C1O[C@H](C(=O)NCC(O)COc2cccc3ccccc23)[C@@H](O)[C@H]1O (stereo partly specified)
Duration (Canis familiaris [13]): 7 min | Duration (Canis familiaris [14]): 12 min | Duration (Canis familiaris [15]): 18 min | BP (Canis familiaris [16]): 8 mmHg | PO2 (Canis familiaris [17]): 152% | LD50 [11]: > 300 mg/kg | LD50 [12]: > 300 mg/kg

CNC(=O)[C@H]1O[C@@H](n2cnc3c(N)ncnc32)[C@H](O)[C@@H]1O
Duration (Canis familiaris [18]): 60 min | Duration (Canis familiaris [19]): 240 min | Duration (Canis familiaris [20]): 240 min | Duration (Canis familiaris [21]): 14 min | Duration (Canis familiaris [22]): 240 min | PO2 (Canis familiaris [23]): 105% | PO2 (Canis familiaris [24]): 215% | LD50 [11]: 5 mg/kg | LD50 [12]: 20 mg/kg

C#CCNC(=O)[C@H]1OC(n2cnc3c(N)ncnc32)[C@H](O)[C@@H]1O (stereo partly specified)
Duration (Canis familiaris [19]): 70 min | Duration (Canis familiaris [1]): 180 min | Duration (Canis familiaris [25]): 60 min | Duration (Canis familiaris [3]): 82 min | Duration (Canis familiaris [22]): 70 min | Duration (Canis familiaris [5]): 180 min | PO2 (Canis familiaris [26]): 50% | BP (Canis familiaris [27]): 5% | BP (Canis familiaris [8]): 40% | HR (Canis familiaris [28]): 13% | PO2 (Canis familiaris [29]): 133% | LD50 [11]: 200 mg/kg | LD50 [12]: > 1000 mg/kg

Nc1ncnc2c1ncn2[C@@H]1O[C@H](C(=O)NC2CCCC2)[C@@H](O)[C@H]1O
Duration (Canis familiaris [19]): 120 min | Duration (Canis familiaris [25]): 120 min | Duration (Canis familiaris [22]): 120 min | PO2 (Canis familiaris [26]): 83% | BP (Canis familiaris [27]): 12% | HR (Canis familiaris [28]): 25% | LD50 [11]: 200 mg/kg | LD50 [12]: 200 mg/kg

CN(C)C(=O)[C@H]1OC(n2cnc3c(N)ncnc32)[C@H](O)[C@@H]1O (stereo partly specified)
Duration (Canis familiaris [30]): 0 min | Duration (Canis familiaris [3]): 0 min | Duration (Canis familiaris [5]): 0 min | PO2 (Canis familiaris [7]): 0% | BP (Canis familiaris [8]): 0% | LD50 [11]: 50 mg/kg | LD50 [12]: 1000 mg/kg

Nc1ncnc2c1ncn2C1O[C@H](C(=O)NCCO)[C@@H](O)[C@H]1O (stereo partly specified)
Duration (Canis familiaris [18]): 90 min | Duration (Canis familiaris [31]): 240 min | Duration (Canis familiaris [20]): 42 min | Duration (Canis familiaris [25]): 15 min | Duration (Canis familiaris [21]): 90 min | Duration (Canis familiaris [32]): 240 min | PO2 (Canis familiaris [23]): 75% | PO2 (Canis familiaris [24]): 163% | LD50 [11]: 2 mg/kg | LD50 [12]: 5 mg/kg
